Compound activity from PubChem.
Beta cell apopt: blocks beta cell apoptosis; INS-1E cytokine-induced death, ATP luminescence, 48 h; percent of positive-control rescue, neutral wells zero; protection from apoptosis, % (test concentration not listed); AID 435005; 300,000 tested, 0.8% active;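 active = Every replicate reaches about 75%, or at least half do and their mean reaches it too, limit read from the data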;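 note: higher means more ATP so stronger rescue from cytokine killing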
UPR CHOP act: activators of apoptotic arm of unfolded protein response (CHOP). 330,000 tested, 0.34% active. CHO-CHOP luciferase reporter, UPR activation, luminescence; percent of tunicamycin response over DMSO baseline. activation, % at 10 µM. AID 449763;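 active = at 10 µM dose, activation of 40% or more, normalized to positive control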
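Material: CHO-CHOP cells, stable luciferase reporter of PERK-eIF2a-CHOP signalling; quantity: 500 reporter cells seeded per well; buffer or medium: F12 medium containing 10% fetal bovine serum; compound: one dose, 10 µM in 0.5% DMSO; incubation: 6 h compound treatment, 37 °C; measured by: Steady-Glo luciferase luminescence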
CSC inhib: cancer stem cell inhibition | inhibition, % at 7.5 µM | 300,000 tested, 1.1% active | AID 2717 | cancer stem cell-like cells viability, luminescence; in the data active = inhibition above about 75%; tested in HMLE shEcad cells
Mdm2-MdmX inh: disrupts the human Mdm2-MdmX interaction | O15151+Q00987 | SaOS-2 split-luciferase Mdm2/MdmX complementation, luminescence | inhibition, % at 8 µM | 330,000 tested, 3% active | AID 485346;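 active = inhibition of at least 50% at 8 µM in the primary screen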
Target sequence (O15151 whole entry, looked up): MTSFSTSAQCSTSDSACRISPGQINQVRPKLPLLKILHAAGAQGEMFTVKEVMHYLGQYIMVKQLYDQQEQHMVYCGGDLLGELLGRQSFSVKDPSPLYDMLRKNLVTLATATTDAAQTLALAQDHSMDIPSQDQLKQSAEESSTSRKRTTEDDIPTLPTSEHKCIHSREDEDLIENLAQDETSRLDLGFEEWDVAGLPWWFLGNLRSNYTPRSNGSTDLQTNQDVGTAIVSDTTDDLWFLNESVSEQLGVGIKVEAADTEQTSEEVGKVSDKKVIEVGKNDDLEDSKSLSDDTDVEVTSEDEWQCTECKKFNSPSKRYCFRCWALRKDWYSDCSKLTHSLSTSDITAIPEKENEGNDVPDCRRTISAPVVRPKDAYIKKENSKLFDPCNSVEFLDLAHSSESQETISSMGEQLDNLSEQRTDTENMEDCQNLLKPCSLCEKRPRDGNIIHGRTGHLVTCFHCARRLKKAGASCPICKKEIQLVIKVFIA
Target sequence (Q00987 whole entry, looked up): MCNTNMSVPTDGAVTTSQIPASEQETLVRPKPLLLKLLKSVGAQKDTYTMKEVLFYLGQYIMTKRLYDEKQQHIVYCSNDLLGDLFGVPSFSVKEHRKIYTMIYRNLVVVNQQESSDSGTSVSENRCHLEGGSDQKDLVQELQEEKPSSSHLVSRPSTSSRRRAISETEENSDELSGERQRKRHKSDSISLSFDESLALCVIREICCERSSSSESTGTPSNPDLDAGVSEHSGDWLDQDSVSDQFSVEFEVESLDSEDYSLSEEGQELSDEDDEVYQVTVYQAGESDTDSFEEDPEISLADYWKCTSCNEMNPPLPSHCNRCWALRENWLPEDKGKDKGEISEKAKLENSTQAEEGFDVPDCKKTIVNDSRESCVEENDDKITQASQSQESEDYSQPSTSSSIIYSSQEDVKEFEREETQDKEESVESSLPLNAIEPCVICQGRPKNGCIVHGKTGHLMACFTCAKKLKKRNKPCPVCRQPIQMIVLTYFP
UPR XBP1 act: activators of adaptive arm of unfolded protein response (XBP1); CHO-XBP1 luciferase reporter, IRE1-XBP1 UPR activation, luminescence; percent of tunicamycin response, DMSO as zero; activation, % at 20 µM; 330,000 tested, 0.33% active; AID 463104;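 active = versus positive control, 20 µM dose yields 30% or more activation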
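Signal: luciferase luminescence; Assay system: CHO-XBP1 luciferase reporter cells; Amount: one thousand reporter cells per well; Dosing: 20 µM single concentration, DMSO 1%; Benchmarks: high control tunicamycin 10 µg/mL final, low control DMSO vehicle only; Schedule: 6 h compound exposure at 37 °C, 5% CO2; Evaluation: percent activation relative to tunicamycin reference.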
SKKanGAS inh: blocks kanamycin growth of S. pyogenes SKKanGAS strain | 300,000 tested, 1.3% active | inhibition, % at 7.5 µM | BacTiter-Glo, 6 h;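 active = mean replicate score, as percent of positive control median, at least 50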;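 note: strain carries kanamycin resistance gene driven by streptokinase promoter and grows in 40 µg/ml kanamycin; loss of luminescence reflects streptokinase promoter inhibition or plain growth inhibition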
Large screens that a line does not name were inactive. An excerpt weighted towards active compounds, which were near 4.8% of everything screened.

CC(Oc1ccc(Cl)cc1Cl)c1nc(-c2ccc(NC(=O)c3ccco3)cc2)no1 (stereo not given)	SKKanGAS inh 54.0
C#CCOCCOCCOCCNc1nc(N2CCN(C(=O)CCCCCCCCCCNC(=O)[C@H]([C@@H](C)CC)n3cc(CCCCCN)nn3)CC2)nc(N2CCN(C(=O)CCCCCCCCCCNC(=O)[C@H]([C@@H](C)CC)n3cc(CCCCN=C(N)N)nn3)CC2)n1	Beta cell apopt 97.7 (no result: SKKanGAS inh)
CCOc1ccc(Nc2nc(N)c3ccccc3n2)cc1	SKKanGAS inh 59.6 (no result: Beta cell apopt, CSC inhib)
CCC(=O)N1N=C(c2ccc(NS(=O)(=O)c3ccccc3)cc2)CC1c1ccco1 (stereo not given)	none (no result: SKKanGAS inh)
O=C(NCc1cccnc1)c1ccc([N+](=O)[O-])cc1	Beta cell apopt 103.3
O=C1CCSc2ccc(Cl)cc2N1Cc1ccc(Cl)cc1	SKKanGAS inh 53
CC(C)=CCc1c(O)cc2c(=O)c3ccc(O)cc3oc2c1O	CSC inhib 83
O=[N+]([O-])c1ccc(S(=O)(=O)Nc2ccc(-c3csc(-c4ccccc4)n3)cc2)cc1	CSC inhib 100.3, SKKanGAS inh 66.5
CCOC(=O)c1ccccc1NC(=O)CSc1nc2ccccc2c(=O)n1CCCN1CCOCC1	none (no result: SKKanGAS inh)
CCn1nc(NC(=O)c2ccncc2)c2cc3cc(C)ccc3nc21	SKKanGAS inh 91
COc1ccc(-c2nn3c(-c4ccccc4)nnc3s2)cc1	none
Fc1ccc(-c2nnc3n2CCCCC3)cc1	none
Cc1ccc(C(=O)Nc2cccc3[nH]c(C(F)(F)F)nc23)cc1	Beta cell apopt 78
COc1cc(/C=N/Nc2ccc(Cl)c(C(=O)O)c2)ccc1OC(=O)c1ccccc1F	none
CCCCOc1ccccc1C(=O)NNC(=S)NC(=O)c1ccccc1[N+](=O)[O-]	SKKanGAS inh 77
COc1ccc2cc(OCC(=O)NNC(=O)Nc3ccc(F)cc3)ccc2c1	none (no result: CSC inhib)
CC(C)Oc1ccc(C(=O)Nc2ncn[nH]2)cc1	none
S=C1NC[C@H](CC2CCCCC2)N1CCc1cccc2ccccc12	none
C=CC[C@@H](CC(=O)N(CCO)Cc1ccccc1)C(=O)NC[C@H](OC(=O)[C@@H](CC=C)CC(=O)OC(C)(C)C)c1ccccc1	none (no result: SKKanGAS inh)
COc1ccccc1C(=O)Nc1ccc(C(=O)Nc2ccccc2C(=O)O)cc1	SKKanGAS inh 50
N=c1c2c(ncn1CCN1CCOCC1)Oc1cc(O)ccc1C2c1ccccc1 (stereo not given)	none
COc1cc(C2CC(=O)Oc3cc4c(cc32)OCO4)cc(OC)c1OC (stereo not given)	none (no result: Beta cell apopt, CSC inhib, SKKanGAS inh)
Cc1ccc(S(=O)(=O)N2CCC(C(N)=O)CC2)cc1[N+](=O)[O-]	none
CCN(c1ccccc1)S(=O)(=O)c1ccc(C(=O)Nc2nnc(-c3ccco3)o2)cc1	CSC inhib 87, SKKanGAS inh 63
COc1ccc(/C=C(/NC(=O)c2ccccc2)C(=O)N2CCCC2)cc1	none (no result: CSC inhib)
COC(=O)[C@@H](NC(=O)c1ccc2c(c1)S(=O)(=O)c1ccccc1C2=O)C(C)C	none (no result: CSC inhib)
CC(=O)Nc1ccc(S(=O)(=O)Nc2ccc3c(c2)OCCO3)cc1Cl	none
COc1ccc(Nc2ncnc3sccc23)cc1OC	none
COc1ccc(C(=O)NC(=S)NNC(=O)c2ccncc2)cc1Br	none (no result: CSC inhib, SKKanGAS inh)
CCOC(=O)C1=NN(C(=O)c2ccc(C)cc2)C(O)(c2ccc(Cl)cc2)C1 (stereo not given)	SKKanGAS inh 55
CC(NC(=O)c1cccc(S(=O)(=O)N2CCc3ccccc32)c1)c1ccco1 (stereo not given)	none (no result: SKKanGAS inh)
Nn1c(SCC(=O)Nc2nccs2)nnc1-c1cccnc1	none (no result: CSC inhib, SKKanGAS inh)
CCCN(CCC)S(=O)(=O)c1ccc(C(=O)Nc2nnc(-c3cccc(OC)c3)o2)cc1	SKKanGAS inh 108
O=C(NNC(=S)NC(=O)c1ccc(F)cc1)c1cccnc1	none
Cc1nn(S(=O)(=O)c2ccc(Br)cc2)c(C)c1S(=O)(=O)N1CCOCC1	none
Nc1cc(=O)[nH]c2nnc(SCC(=O)Nc3cccc4ccccc34)n12	none
CCC1=NN(C(=O)c2ccc(Cl)cc2)C(O)(c2ccc(C)cc2)C1 (stereo not given)	CSC inhib 99
CCOc1ccc(S(=O)(=O)N2CCOCC2)cc1NC(=O)CN1C(=O)NC2(CCCCC2)C1=O	none (no result: SKKanGAS inh)
Oc1ccc(F)cc1-c1cc(-c2ccc3c(c2)OCCO3)n[nH]1	SKKanGAS inh 56
O=C(C[n+]1cc(-c2ccc(Cl)cc2)n2c1CCC2)Nc1nc(-c2ccc(F)cc2)cs1	none
COCc1ccc(C(=O)Nc2ccccc2C(=O)NCc2cccnc2)cc1	none
O=C(Nc1ccc(F)cc1)Nc1ccc(NC(=O)c2ccccc2O)cc1	none
Cc1ccc(S(=O)(=O)N2CCN(C(=O)COc3ccc(NC(=O)c4ccco4)cc3)CC2)cc1	CSC inhib 94
Cc1cc(C)c(C)c(S(=O)(=O)NCc2ccncc2)c1C	none
CCC1=NN(C(=O)c2ccccc2O)C(O)(c2ccccc2)C1 (stereo not given)	Beta cell apopt 87, CSC inhib 79, SKKanGAS inh 54
OC(CNCCC1C=Nc2ccccc21)Cn1c2ccc(Cl)cc2c2cc(Cl)ccc21 (stereo not given)	Beta cell apopt 100, CSC inhib 106, SKKanGAS inh 136 (no result: UPR CHOP act, Mdm2-MdmX inh, UPR XBP1 act)
Cc1c(O)ccc2c(CC(=O)N[C@@H](Cc3c[nH]c4ccccc34)C(=O)O)cc(=O)oc12	none
Cc1ccc(-c2cc(C(=O)NCCN3CCOCC3)c3ccccc3n2)o1	none
CCc1ccc(N2CC(C(=O)Nc3ccc4c(c3)OCO4)CC2=O)cc1 (stereo not given)	none (no result: SKKanGAS inh)
Cc1cc(C(=O)CSc2nnc(N)s2)c(C)n1Cc1cccs1	none
CC(=O)c1ccccc1OCCOCCOc1ccccc1C(C)=O	Beta cell apopt 107.6
COc1ccc(N2CCCC2)c(NC(=O)c2ccc(Br)o2)c1	none
Cc1ccc(-c2[nH]nc(N)c2N=Nc2ccccc2C)cc1	SKKanGAS inh 74.5
S=C1NC[C@H](Cc2ccccc2)N1CCCCC1CCCCC1	CSC inhib 136.0
CC(Sc1ccc(Cl)cc1)C(=O)Nc1ccc2c(c1)OCO2 (stereo not given)	none
CCOc1cc(C(=S)N2CCCC2)ccc1O	none
COc1cccc(NC(=O)CN(C)C(=O)C(CCSC)NC(=O)c2ccco2)c1 (stereo not given)	none (no result: CSC inhib, SKKanGAS inh)
COc1ccc(-c2noc(CCC(=O)N3CCN(c4ccc(Cl)cc4)CC3)n2)cc1	none (no result: Beta cell apopt, CSC inhib, SKKanGAS inh)
O=C(NNC(=S)NC(=O)c1ccccc1)c1ccc([N+](=O)[O-])cc1	SKKanGAS inh 67
CC(=O)Nc1ccc(S(=O)(=O)N2CCSc3ccccc32)cc1	none (no result: SKKanGAS inh)
Cc1ccc(C(=O)NC(=S)NNC(=O)c2ccccc2O)cc1	SKKanGAS inh 102
O=C(NCc1cccnc1)c1ccc(NC(=O)c2cccc([N+](=O)[O-])c2)cc1	Beta cell apopt 139.6
Cc1ccc(CN(c2ccc(C(=O)N3CCCC3)cc2)S(C)(=O)=O)cc1	SKKanGAS inh 67
CCN(C[C@H]1N[C@@](C)(C(=O)OC)[C@H]2C(=O)N(C)C(=O)[C@@H]12)S(=O)(=O)c1ccc(-c2ccccc2)cc1	none (no result: CSC inhib, SKKanGAS inh)
